RBBP9 inhibitor: inhibitors of human serine hydrolase RBBP9 | recombinant RBBP9, FP-Rh probe fluorescence polarization | inhibition, % at 7.94 µM | hit rate 0.2% among 220,000 | AID 1515;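 active = inhibition above the campaign mean of all tested compounds plus 3 SD, cut at about 14% in these data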;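 also: plate controls were DMSO wells with RBBP9 for no effect and wells lacking RBBP9 protein for full effect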
Target sequence (O75884 whole entry, looked up): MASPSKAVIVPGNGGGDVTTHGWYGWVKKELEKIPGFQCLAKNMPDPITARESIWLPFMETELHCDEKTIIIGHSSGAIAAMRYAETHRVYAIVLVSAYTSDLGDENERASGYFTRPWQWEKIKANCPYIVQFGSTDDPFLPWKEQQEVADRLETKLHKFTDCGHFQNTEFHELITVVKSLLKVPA
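Measured by: FP readout at 525/598 nm; material: recombinant human RBBP9; also added: Serine-hydrolase probe FP-Rh, 375 nM pre-mixing; medium: Tris buffer pH 8.0, NaCl, Pluronic; replication: one well per compound; doses: one concentration, 7.94 µM nominal, 0.794% DMSO; timing: preincubation 30 min plus labeling 45 min at 25 °C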
PfM18AAP inh: blocks P. falciparum M18 aspartyl aminopeptidase; recombinant PfM18AAP, H-Glu-NHMec fluorogenic cleavage; inhibition, % at 7.35 µM; hit rate 1.2% among 290,000; AID 1822;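 active = inhibition above the campaign mean inhibition over all tested compounds plus 3 SD, cut at about 28% in these data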;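 also: 0% = plate median of test compound wells and 100% = 2 mM ZnCl2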
TNF death inh: blocks TNF-alpha induced death of Jurkat FADD-/- cells; Jurkat FADD-/- TNF necroptosis rescue, ATP luminescence, 24 h; 0 = TNF only, 100 = no-TNF cells; hit rate 0.068% among 220,000; activation (protection from cell death), % at 10 µM; AID 463075;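 active = activation, meaning protection from cell death, of at least 50% relative to plate controls; inactive = activation below 50%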;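 also: necroptosis triggered by 40 ng/mL TNF-alpha added together with compound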
zVAD death inh: L929 zVAD cell death inhibition; L929 zVAD necroptosis rescue, ATP luminescence, 24 h; with zVAD 60 µM; viability rescue, % at 10 µM; hit rate 0.38% among 220,000;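 active = activation, scaled between plate controls, above about 75%, limit read from the data; inactive = activation under that limit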;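 also: 0% = zVAD with DMSO and 100% = DMSO alone without zVAD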
p97 inhibitor: blocks human p97 ATPase activity; recombinant p97 ATPase, Kinase-Glo ATP luminescence, 3 h; hit rate 0.42% among 220,000; AID 1481; inhibition, % at 8 µM; P55072; in the data active = inhibition above about 15%;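 also: 0% = DMSO vehicle and 100% = wells lacking enzyme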
Wee1 degr inh: inhibitors of human Wee1 degradation; HeLa Luc-Wee1K328M stability, luciferase luminescence; 100% = proteasome inhibitor MG132 effect; reporter increase, % at 5 µM; P30291; hit rate 1.2% among 220,000; AID 1321;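 active = activation above the mean of all tested compounds plus 3 SD, set per screening run, cut at about 8.8% in these data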;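 also: cells exposed to compound for 20 h before luminescence read; 0% = DMSO alone and 100% = MG132 at 30 µM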
zVAD necrop conf: confirmed blocker of zVAD induced death in L929 cells; hit rate 16% among 760; shares compounds with zVAD death inh; AID 463117; activation (protection from necroptosis), % at 10 µM; L929 zVAD-induced necroptosis rescue, ATP luminescence, 24 h;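 active = mean protection from necroptosis of at least 50% over duplicate tests; inactive = mean protection below 50%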;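 also: 0% = cells with zVAD alone and 100% = vehicle cells without zVAD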
Active calls of the source: *; · = no result given; ! = a repeat was not active. This is a sample that favours compounds with a hit; in the whole collection about 2.7% have one here.

SMILES	RBBP9 inhibitor	PfM18AAP inh	TNF death inh	zVAD death inh	p97 inhibitor	Wee1 degr inh	zVAD necrop conf
Cc1ccc(C)c(N2CC(C(=O)Nc3cc(C)on3)CC2=O)c1 (centres undefined)	·	-10	·	·	·	·	·
COc1ccc(OC)c(S(=O)(=O)N2CCCC(C(=O)N3CCCCCC3)C2)c1 (centres undefined)	·	2	·	·	·	·	·
S=c1[nH]nc(-c2ccco2)n1/N=C/C(Cl)=C/c1ccccc1	0	17	-9	77*	2	2	4
Cc1ccc2nc(-c3ccc(NC(=S)NC(=O)C(C)C)cc3)sc2c1	2	-3	0	0	2	1	·
CCOc1ccc(N(C)c2ccc(/C=C3/SC(=S)NC3=O)cc2)cc1	·	2	·	·	·	·	·
C(=N/Nc1nccs1)/c1cccnc1	-7	17	7	78*	3	5	4
COc1ccc(NC(=O)Nc2ccc(Br)cn2)cc1	-7	-9	9	79*	-1	0	10
CC(C)c1ccc(NC(=O)N2CCc3ccccc3C2)cc1	0	0	4	76*	5	-4	1
CN(C)S(=O)(=O)Oc1ccc(C(=O)Nc2cccc(C(F)(F)F)c2)cc1	-5	2	-4	79*	5	-1	3
COc1ccc(N2C3=C(CC4=C2CC(C)(C)CC4=O)C(=O)CC(C)(C)C3)cc1	5	6	2	95*	2	3	40
O=C(CSc1nnnn1-c1ccc2c(c1)OCCO2)Nc1nc2c(s1)CCCC2	-1	-3	2	84*	10	-2	74*
CC(C)c1cc(C(=O)NCCc2ccccc2)no1	-7	-10	1	0	-1	6	·
COC(=O)C1CCN(C(=O)CC(NC(=O)C(F)(F)F)c2cccs2)CC1 (centres undefined)	·	-6	·	·	·	·	·
COc1ccc(C)cc1NC(=O)C1CCN(S(=O)(=O)c2ccc3c(c2)C(C)(C)C(=O)N3C)CC1	·	-3	·	·	·	·	·
O=C(Nc1ccccc1)Nc1ccccn1	-11	3	1	77*!	-1	1	3
N#Cc1cc(NC(=O)c2ccc(F)cc2)c(=O)n2c1[nH]c1ccccc12	-6	-7	-1	2	4	-3	·
O=C(NCc1nnc(SCC(=O)N2CCN(c3ccccc3)CC2)o1)c1c(F)cccc1F	·	-4	·	·	·	·	·
N#Cc1ccc(/C=N/NC(=S)Nc2ccc(S(=O)(=O)N3CCOCC3)cc2)cc1	0	3	-1	1	4	-2	·
Cc1ccc2[nH]cc(CCNC(=O)C3CCCO3)c2c1 (centres undefined)	·	4	·	·	·	·	·
CC1CCN(c2ccccc2NC(=O)c2ccc(Br)o2)CC1	·	-2	·	·	·	·	·
COc1cc(OC)cc(C(=O)N[C@H](C(=O)OCC(=O)N2CCc3ccccc32)C(C)C)c1	-1	-10	1	1	5	-1	·
O=C(Nc1ccncc1)c1cccc(S(=O)(=O)N2CCCC2)c1	·	-2	·	·	·	·	·
S=C(NCCNC(=S)Nc1ccccc1)Nc1ccccc1	·	6	·	·	·	·	·
CCOC(=O)c1ccc(NC(=O)Nc2ccn(C)n2)cc1	-7	4	1	86*	2	1	40
C/C(=N/NC(=O)c1cc(C)[nH]n1)c1ccncc1	·	-8	·	·	·	·	·
SMILES	RBBP9 inhibitor	PfM18AAP inh	TNF death inh	zVAD death inh	p97 inhibitor	Wee1 degr inh	zVAD necrop conf
c1cnc2ccc(C(c3nnnn3C3CCCCC3)N3CCN(C4CCCCC4)CC3)cc2c1 (centres undefined)	3	4	3	77*	1	1	70*
COc1cccc(NC(=O)Nc2cc(Cl)ccc2C)c1	-20	1	2	77*	3	-5	0
O=C(O)c1cccc2c(/C=N/Nc3ccccn3)c[nH]c12	4	26	44	84*	5	5	12
Cc1cc(/C=N/n2cnnc2)c(C)n1-c1ccc(Cl)cc1	-6	7	1	0	-10	-2	·
COc1ccccc1Nc1nc(-c2ccccc2O)nc2ccccc12	-4	-9	2	76*	5	3	0
COc1ccc(NC(=O)Nc2nc3c(s2)CCCC3)cc1	-3	-2	8	79*	-1	0	33

Compound activity as filed in PubChem.
